These results are taken from ChEMBL document CHEMBL5696442, “Discovery of type II inhibitors of TGFβ-activated kinase 1 (TAK1) and mitogen-activated protein kinase kinase kinase kinase 2 (MAP4K2)” (J Med Chem, 2015).

In test [1] the test system is Proto-oncogene tyrosine-protein kinase receptor Ret (Homo sapiens), P07949 [V804M]. Nature of the test: Inhibition of RET V804M mutant (unknown origin) at 1 uM by Ambit Kinomescan binding assay relative to control; values are per cent of control.
Test [2] concerns the target Tyrosine-protein kinase receptor UFO (Homo sapiens) (UniProt P30530). In words: Inhibition of AXL ACT labeling site in human A-375 cells at 5 uM by KiNativ Profiling analysis relative to control. It counts as cell-based.
The target in test [3] is Phosphatidylinositol 4-kinase beta (Homo sapiens) (UniProt Q9UBF8). Nature of the test: Inhibition of PI4KB ATP labeling site harbouring VPHTQAVVLNSKDKAPYLIYVEVLECENFDTTSVPAR in human A-375 cells at 0.5 uM by KiNativ Profiling analysis relative to control. It counts as cell-based.
The test system of test [4] is Receptor-type tyrosine-protein kinase FLT3 (Homo sapiens), P36888 [N841I]. Nature of the test: Inhibition of FLT3 N841I mutant (unknown origin) at 1 uM by Ambit Kinomescan binding assay relative to control; values are per cent of control.
For test [5], the target named is Cyclin-dependent kinase 2 (Homo sapiens) (UniProt P24941). Nature of the test: Inhibition of CDK2 Lys2 labeling site in human A-375 cells at 5 uM by KiNativ Profiling analysis relative to control. It counts as cell-based.
The target in test [6] is Focal adhesion kinase 1 (Homo sapiens) (UniProt Q05397). In words: Inhibition of FAK (unknown origin) at 1 uM by Ambit Kinomescan binding assay relative to control. A digest of the protocol:
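In vitro ATP-site competition binding assay against a panel of over 420 kinases (KinomeScan), with compound tested at 10 or 1 μM.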

The target in test [7] is T1, Acylglycerol kinase, mitochondrial (Homo sapiens) (UniProt Q53H12).
T1 sequence (whole entry): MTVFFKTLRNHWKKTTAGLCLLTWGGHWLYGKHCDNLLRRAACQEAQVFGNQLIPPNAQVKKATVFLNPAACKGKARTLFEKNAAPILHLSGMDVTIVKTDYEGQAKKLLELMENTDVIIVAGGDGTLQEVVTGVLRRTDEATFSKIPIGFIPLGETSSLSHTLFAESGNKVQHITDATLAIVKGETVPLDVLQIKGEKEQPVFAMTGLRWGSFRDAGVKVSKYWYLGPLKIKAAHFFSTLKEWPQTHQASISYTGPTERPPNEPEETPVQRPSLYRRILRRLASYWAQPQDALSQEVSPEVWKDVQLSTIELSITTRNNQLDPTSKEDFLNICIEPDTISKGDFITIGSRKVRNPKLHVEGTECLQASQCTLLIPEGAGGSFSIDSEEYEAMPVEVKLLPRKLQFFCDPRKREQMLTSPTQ
Nature of the test: Inhibition of AGK ATP labeling site in human A-375 cells at 5 uM by KiNativ Profiling analysis relative to control. Type of test: cell-based.

Test [8] addresses Ribosomal protein S6 kinase alpha-6 (Homo sapiens) (UniProt Q9UK32). Nature of the test: Inhibition of C-terminal RPS6KA6 kinase domain 2 (unknown origin) at 10 uM by Ambit Kinomescan binding assay.
Test [9] has as its target MAP kinase-interacting serine/threonine-protein kinase 1 (Homo sapiens) (UniProt Q9BUB5). In words: Inhibition of MKNK1 (unknown origin) at 10 uM by Ambit Kinomescan binding assay.
For test [10], the target named is Phosphatidylinositol 4,5-bisphosphate 3-kinase catalytic subunit gamma isoform (Homo sapiens) (UniProt P48736). Nature of the test: Inhibition of PIK3CG (unknown origin) at 10 uM by Ambit Kinomescan binding assay.
Test [11] deals with MAP kinase-activated protein kinase 5 (Homo sapiens) (UniProt Q8IW41). Nature of the test: Inhibition of MAPKAPK5 (unknown origin) at 10 uM by Ambit Kinomescan binding assay.
MAP kinase-activated protein kinase 5 (Homo sapiens), sequence (Q8IW41 whole entry): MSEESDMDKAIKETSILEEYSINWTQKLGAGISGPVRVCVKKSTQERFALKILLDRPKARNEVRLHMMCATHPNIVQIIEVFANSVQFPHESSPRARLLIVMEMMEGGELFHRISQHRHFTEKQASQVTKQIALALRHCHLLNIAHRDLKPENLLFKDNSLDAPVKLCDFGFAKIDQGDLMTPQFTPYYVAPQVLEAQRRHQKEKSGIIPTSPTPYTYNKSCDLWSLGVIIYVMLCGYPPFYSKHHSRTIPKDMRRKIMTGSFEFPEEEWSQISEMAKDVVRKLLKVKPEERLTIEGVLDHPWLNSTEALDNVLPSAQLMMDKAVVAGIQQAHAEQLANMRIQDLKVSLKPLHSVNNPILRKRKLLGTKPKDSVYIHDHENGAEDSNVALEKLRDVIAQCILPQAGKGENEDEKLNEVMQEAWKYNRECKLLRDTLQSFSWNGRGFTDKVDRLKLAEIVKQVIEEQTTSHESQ
The target of test [12] is Insulin receptor-related protein (Homo sapiens) (UniProt P14616). In words: Inhibition of INSRR (unknown origin) at 10 uM by Ambit Kinomescan binding assay relative to control.
Test [13] has as its system Phosphatidylinositol 4,5-bisphosphate 3-kinase catalytic subunit alpha isoform (Homo sapiens), P42336 [E545K]. Nature of the test: Inhibition of PIK3CA E545K mutant (unknown origin) at 10 uM by Ambit Kinomescan binding assay.
For test [14], the target named is Tyrosine-protein kinase ITK/TSK (Homo sapiens) (UniProt Q08881). In words: Inhibition of ITK (unknown origin) at 10 uM by Ambit Kinomescan binding assay.
Tyrosine-protein kinase ITK/TSK (Homo sapiens), sequence (Q08881 whole entry): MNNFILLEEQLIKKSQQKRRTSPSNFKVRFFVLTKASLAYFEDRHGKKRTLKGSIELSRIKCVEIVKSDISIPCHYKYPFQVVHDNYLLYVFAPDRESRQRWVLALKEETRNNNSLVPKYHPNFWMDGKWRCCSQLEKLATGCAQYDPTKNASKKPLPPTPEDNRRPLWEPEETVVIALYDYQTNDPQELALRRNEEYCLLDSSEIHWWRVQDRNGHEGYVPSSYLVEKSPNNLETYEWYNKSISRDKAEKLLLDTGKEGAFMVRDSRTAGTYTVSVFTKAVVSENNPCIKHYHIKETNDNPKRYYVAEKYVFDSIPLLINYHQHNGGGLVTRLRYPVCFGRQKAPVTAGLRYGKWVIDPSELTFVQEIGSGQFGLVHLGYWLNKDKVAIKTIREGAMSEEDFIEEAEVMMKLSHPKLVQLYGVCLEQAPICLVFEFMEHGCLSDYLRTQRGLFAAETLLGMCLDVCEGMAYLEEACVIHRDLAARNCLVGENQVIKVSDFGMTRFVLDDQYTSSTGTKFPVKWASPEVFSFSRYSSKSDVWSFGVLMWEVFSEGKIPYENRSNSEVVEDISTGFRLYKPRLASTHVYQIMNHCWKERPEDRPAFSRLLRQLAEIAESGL
Test [15] concerns the target Mitogen-activated protein kinase kinase kinase kinase 3 (Homo sapiens) (UniProt Q8IVH8). Nature of the test: Inhibition of MAP4K3 (unknown origin) at 10 uM by Ambit Kinomescan binding assay relative to control.
The target in test [16] is Serine/threonine-protein kinase 38 (Homo sapiens) (UniProt Q15208). Nature of the test: Inhibition of NDR1 ACT labeling site in human Huh-7 cell lysate at 1 uM by KiNativ Profiling analysis relative to control. Type of test: subcellular.
For test [17], the target named is Interferon-induced, double-stranded RNA-activated protein kinase (Homo sapiens) (UniProt P19525). In words: Inhibition of PKR Lys2 labeling site in human Huh-7 cell lysate at 1 uM by KiNativ Profiling analysis relative to control. Type of test: subcellular.
For test [18], the target named is T2, Inhibitor of nuclear factor kappa-B kinase subunit beta (Homo sapiens) (UniProt O14920).
T2 sequence (whole entry): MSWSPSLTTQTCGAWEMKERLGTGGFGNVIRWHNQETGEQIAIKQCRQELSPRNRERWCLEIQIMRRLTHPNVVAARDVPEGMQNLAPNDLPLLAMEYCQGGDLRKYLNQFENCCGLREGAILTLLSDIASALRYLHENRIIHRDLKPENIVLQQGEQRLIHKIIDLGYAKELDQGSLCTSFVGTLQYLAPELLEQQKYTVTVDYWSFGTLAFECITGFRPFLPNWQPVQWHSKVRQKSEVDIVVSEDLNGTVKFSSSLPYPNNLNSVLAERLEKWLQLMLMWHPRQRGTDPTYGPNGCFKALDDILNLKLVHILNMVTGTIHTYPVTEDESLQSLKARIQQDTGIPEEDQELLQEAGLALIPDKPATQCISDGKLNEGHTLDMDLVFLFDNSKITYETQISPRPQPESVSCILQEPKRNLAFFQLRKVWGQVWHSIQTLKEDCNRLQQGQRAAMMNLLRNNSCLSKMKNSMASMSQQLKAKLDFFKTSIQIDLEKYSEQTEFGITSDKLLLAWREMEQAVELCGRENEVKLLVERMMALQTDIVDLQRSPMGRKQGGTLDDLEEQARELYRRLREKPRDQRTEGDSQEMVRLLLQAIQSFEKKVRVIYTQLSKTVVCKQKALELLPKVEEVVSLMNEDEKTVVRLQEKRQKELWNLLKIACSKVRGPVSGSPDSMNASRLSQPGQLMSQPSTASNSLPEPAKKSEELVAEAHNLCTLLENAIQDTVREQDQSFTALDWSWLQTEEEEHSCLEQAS
Nature of the test: Inhibition of IKKb Lys2 labeling site in human Huh-7 cell lysate at 1 uM by KiNativ Profiling analysis relative to control. It counts as subcellular.

The target of test [19] is Serine/threonine-protein kinase Nek6 (Homo sapiens) (UniProt Q9HC98). In words: Inhibition of NEK6 Lys2 labeling site harbouring DIKPANVFITATGVVK in human Huh-7 cells at 1 uM by KiNativ Profiling analysis relative to control. It counts as cell-based.

Calls of active or inactive are those of the source. The rule behind the calls is not given here.

MAP kinase-interacting serine/threonine-protein kinase 1 (Homo sapiens), sequence (Q9BUB5 whole entry, looked up, canonical isoform): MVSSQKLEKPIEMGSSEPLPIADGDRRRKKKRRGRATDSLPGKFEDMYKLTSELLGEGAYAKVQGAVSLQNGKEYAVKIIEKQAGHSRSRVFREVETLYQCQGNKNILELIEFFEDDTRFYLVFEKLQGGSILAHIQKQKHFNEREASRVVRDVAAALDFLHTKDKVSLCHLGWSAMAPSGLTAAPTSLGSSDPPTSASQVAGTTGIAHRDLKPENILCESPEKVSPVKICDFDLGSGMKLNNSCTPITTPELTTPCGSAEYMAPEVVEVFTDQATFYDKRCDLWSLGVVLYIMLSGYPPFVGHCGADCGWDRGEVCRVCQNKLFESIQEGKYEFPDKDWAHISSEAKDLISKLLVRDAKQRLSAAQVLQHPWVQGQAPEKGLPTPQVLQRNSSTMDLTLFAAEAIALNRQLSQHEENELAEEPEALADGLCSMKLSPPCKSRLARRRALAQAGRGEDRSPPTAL
Focal adhesion kinase 1 (Homo sapiens), sequence (Q05397 2-1052 limits assumed): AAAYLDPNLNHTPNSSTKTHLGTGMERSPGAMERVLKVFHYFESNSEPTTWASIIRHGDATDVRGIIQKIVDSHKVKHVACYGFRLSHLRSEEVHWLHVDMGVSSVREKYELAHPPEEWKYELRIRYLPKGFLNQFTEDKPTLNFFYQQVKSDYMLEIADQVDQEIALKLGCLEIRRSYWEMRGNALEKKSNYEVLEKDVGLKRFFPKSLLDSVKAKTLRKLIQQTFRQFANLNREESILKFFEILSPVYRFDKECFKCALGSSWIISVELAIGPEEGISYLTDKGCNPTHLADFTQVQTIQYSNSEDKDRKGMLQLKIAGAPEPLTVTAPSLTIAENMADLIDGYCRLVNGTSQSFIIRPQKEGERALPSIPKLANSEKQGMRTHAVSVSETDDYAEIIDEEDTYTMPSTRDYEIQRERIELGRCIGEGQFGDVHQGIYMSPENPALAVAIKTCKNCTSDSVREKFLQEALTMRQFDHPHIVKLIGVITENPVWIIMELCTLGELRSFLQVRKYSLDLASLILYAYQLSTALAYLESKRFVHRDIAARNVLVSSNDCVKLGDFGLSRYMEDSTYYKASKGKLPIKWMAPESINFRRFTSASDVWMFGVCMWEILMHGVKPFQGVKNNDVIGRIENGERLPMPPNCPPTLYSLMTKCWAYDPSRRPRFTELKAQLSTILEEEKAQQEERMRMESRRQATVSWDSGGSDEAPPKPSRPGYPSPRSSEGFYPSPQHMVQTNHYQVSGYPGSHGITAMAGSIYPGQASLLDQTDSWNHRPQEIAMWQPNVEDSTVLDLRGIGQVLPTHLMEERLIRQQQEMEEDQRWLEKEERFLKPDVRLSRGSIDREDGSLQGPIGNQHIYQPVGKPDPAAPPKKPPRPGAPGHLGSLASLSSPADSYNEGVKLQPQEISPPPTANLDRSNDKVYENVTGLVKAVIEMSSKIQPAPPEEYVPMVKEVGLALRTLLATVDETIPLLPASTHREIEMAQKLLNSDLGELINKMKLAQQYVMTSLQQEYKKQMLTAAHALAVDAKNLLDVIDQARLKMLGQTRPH
Phosphatidylinositol 4,5-bisphosphate 3-kinase catalytic subunit alpha isoform (Homo sapiens), P42336 [E545K], sequence (P42336 whole entry E545K, canonical isoform): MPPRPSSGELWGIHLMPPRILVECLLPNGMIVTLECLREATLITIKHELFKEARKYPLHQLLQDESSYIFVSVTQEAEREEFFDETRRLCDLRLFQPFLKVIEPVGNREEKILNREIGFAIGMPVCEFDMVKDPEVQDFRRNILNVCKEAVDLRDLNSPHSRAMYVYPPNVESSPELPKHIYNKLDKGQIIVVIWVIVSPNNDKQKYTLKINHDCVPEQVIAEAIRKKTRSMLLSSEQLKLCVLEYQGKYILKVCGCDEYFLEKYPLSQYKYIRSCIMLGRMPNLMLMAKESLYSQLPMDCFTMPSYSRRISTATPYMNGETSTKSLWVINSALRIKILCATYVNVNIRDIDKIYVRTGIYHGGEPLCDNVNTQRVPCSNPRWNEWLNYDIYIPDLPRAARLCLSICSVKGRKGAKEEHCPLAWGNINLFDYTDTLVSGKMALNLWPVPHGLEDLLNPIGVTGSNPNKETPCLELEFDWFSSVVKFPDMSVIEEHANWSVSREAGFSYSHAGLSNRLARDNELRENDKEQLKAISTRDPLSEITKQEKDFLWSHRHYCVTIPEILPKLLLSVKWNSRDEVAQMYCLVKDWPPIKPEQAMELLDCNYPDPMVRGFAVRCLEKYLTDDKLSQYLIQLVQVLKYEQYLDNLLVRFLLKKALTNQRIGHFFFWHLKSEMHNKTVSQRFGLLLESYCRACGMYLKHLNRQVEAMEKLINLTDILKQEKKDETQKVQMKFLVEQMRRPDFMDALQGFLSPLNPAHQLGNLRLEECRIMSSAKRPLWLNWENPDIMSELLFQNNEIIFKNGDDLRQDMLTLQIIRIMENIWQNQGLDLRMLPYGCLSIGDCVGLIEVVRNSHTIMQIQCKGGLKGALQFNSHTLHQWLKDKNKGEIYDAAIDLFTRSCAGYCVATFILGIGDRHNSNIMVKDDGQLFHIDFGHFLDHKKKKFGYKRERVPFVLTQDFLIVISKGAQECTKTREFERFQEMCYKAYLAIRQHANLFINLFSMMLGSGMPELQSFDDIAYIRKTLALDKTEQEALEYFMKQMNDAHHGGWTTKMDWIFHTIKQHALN
Proto-oncogene tyrosine-protein kinase receptor Ret (Homo sapiens), P07949 [V804M], sequence (P07949 whole entry V804M): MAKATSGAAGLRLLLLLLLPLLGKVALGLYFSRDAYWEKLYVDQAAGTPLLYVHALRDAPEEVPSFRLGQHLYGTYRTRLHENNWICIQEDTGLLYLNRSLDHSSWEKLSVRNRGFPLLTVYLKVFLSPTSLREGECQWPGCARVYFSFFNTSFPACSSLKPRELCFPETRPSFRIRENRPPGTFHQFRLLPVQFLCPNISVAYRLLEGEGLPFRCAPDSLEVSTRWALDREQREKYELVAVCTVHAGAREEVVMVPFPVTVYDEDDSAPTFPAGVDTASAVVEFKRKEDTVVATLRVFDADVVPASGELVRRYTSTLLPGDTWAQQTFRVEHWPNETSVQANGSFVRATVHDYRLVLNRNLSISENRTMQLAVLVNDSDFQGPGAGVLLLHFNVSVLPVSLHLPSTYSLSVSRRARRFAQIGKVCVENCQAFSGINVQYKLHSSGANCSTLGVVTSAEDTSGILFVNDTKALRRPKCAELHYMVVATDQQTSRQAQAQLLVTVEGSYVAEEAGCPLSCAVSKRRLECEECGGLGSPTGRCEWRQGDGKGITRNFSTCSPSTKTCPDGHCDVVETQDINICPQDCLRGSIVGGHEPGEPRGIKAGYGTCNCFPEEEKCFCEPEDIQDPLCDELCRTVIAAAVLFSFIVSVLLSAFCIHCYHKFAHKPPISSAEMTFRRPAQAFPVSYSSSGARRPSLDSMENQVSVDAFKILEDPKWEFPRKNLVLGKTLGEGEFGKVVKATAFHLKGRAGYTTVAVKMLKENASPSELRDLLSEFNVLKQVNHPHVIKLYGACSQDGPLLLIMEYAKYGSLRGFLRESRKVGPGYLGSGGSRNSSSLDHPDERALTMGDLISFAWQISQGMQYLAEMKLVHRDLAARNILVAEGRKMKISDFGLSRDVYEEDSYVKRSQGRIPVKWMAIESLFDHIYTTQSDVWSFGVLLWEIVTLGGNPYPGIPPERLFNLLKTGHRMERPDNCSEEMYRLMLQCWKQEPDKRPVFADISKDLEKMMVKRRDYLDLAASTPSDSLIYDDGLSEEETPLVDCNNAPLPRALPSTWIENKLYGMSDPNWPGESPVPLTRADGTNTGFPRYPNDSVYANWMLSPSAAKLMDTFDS

In test [1], `CCN1CCN(Cc2ccc(NC(=O)c3ccc(C)c(/C=C/c4cnc5[nH]ccc5c4OC)c3)cc2C(F)(F)F)CC1` had a percent of control of 0.8%. Moreover, the inhibition – broadly, the drop in the measured response relative to a control, in per cent – was -6.1% in test [2]; 18.3% in test [3]; 3.4% in test [5]; 84% in [6]; 9.9% in test [7]. Moreover, the residual activity (usually the activity still measured, relative to the control) in [4] amounted to 2.3%.
Regarding `CCN1CCN(Cc2ccc(NC(=O)c3ccc(C)c(Oc4ccnc5[nH]ccc45)c3)cc2C(F)(F)F)CC1`, the inhibition entry in test [8], in [9], in [10], in test [11], in test [13] and in test [14] was “inactive” each time. The results for the inhibition in [12] and in test [15] were 23% and 18%, respectively.
For the compound `CNc1cc(Oc2cc(C(=O)Nc3cc(N4CCN(C)CC4)cc(C(F)(F)F)c3)ccc2C)ncn1`, the inhibition is 4.2% in [16], -3.6% in test [17], -5.1% in test [18] and -2.7% in test [19].
